Most compounds without a hit are left out; they make up all but 2.1% or so of the library.
RORA act: RORA (human) activation; P35398; CHO-K1 Gal4-RORA LBD luciferase reporter, luminescence; percent increase over mock-subtracted basal signal; 65,000 compounds, 1.5% hits; activation, % at 10 µM;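 active = activation above the mean of all tested compounds plus 3 SD, cut at about 49% in these data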;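 note: 0% = DMSO-treated RORA cells and 100% = added signal equal to DMSO minus mock-transfected cells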
SF-1 act: activators of human nuclear receptor SF-1 | CHO-K1 Gal4-SF-1 LBD luciferase reporter; % increase over DMSO SF-1-specific signal | Q13285 | activation, % at 10 µM | 65,000 compounds, 1.9% hits;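 active = activation above the mean activation of all tested compounds plus 3 SD, cut at about 50% in these data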
Target sequence (Q13285 whole entry, looked up, the tested form may be a part): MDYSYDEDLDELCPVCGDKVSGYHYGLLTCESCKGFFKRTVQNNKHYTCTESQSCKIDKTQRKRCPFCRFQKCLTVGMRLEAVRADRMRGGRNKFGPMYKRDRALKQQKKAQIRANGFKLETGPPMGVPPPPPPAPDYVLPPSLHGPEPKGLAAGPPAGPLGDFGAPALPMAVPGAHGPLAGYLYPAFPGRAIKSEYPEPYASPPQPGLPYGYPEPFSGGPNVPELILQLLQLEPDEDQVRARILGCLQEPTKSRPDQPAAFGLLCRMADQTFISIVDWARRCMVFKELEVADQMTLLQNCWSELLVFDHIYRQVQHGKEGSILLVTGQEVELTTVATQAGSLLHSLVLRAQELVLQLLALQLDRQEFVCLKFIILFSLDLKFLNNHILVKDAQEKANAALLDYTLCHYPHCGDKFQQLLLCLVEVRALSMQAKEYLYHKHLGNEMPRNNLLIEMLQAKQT
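Material: CHO-K1 cells with Gal4–hSF-1 LBD chimera plus Gal4-driven luciferase / Input: 4,000 CHO-K1 cells per well / Incubation: compound exposure 20 h at 37 °C / Signal: luminescence read 15 min after SteadyLite luciferase reagent, after room-temperature equilibration / Read-out: percent activation versus DMSO / Benchmarks: DMSO negative control and −SF1 background wells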
MT1-MMP txn act: activates MT1-MMP transcription | 86,000 compounds, 0.16% hits | HT1080 MT1-MMP promoter luciferase reporter, luminescence, overnight; active compounds read high | activation factor at 10 µM;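 active = activation factor of at least 2 for MT1-MMP transcription at 10 µM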
TNAP act DEA: activates human TNAP at intermediate phosphate acceptor concentration; P05186; purified TNAP, CDP-star luminescence, 100 mM DEA, 30 min; active compounds read high; scale: 0 levamisole-inhibited, 1 vehicle-only enzyme; activation factor at 20 µM; 64,000 tested, under 10 active;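 active = activation factor of at least 2 at 20 µM, relative to controls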
Ec RNAP inh: Escherichia coli RNA polymerase inhibition | P0A8V2 | E. coli RNA polymerase, fluorescence transcription assay | inhibition, %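 (tested at 10 µM)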 | 62,000 compounds, 0.2% hits | AID 559; in the data active = inhibition above about 20%;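 note: 0% = enzyme without compound and 100% = no enzyme blank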
The depositor's hits bear a star; nt = no result given.

SMILES	RORA act	SF-1 act	MT1-MMP txn act	TNAP act DEA	Ec RNAP inh
O=C(Nc1ccc(N2CCCCC2)cc1)c1cncc(Br)c1	78.1*	8.0	1.8	0.9	7.7
Cn1c(N2CCC(C(N)=O)CC2)nc2c1c(=O)n(Cc1ccc(Br)cc1)c(=O)n2C	-1.6	-4.7	1.1	0.8	7.9
O=C(Nc1cccc(-c2cnc3ccccc3n2)c1)c1ccco1	60.7*	55.1*	1	0.9	4.2
Fc1cccc(NCc2cn3ccccc3n2)c1	44.7	71.7*	1.1	0.9	-8.9
O=C(c1cc(-c2ccccc2)on1)N1CCCC1	24.6	56.7*	0.9	0.9	9.7
CN(C)c1ccc(/C=C/C(O)=C2/C(=O)N(C)C3(C)CC2c2ccccc2O3)cc1 (stereo unspecified)	-6.5	-28.5	1.1	0.7	4.3
CCOc1nc(C)ccc1-c1noc(-c2ccccn2)n1	8.4	8.6	1.2	0.9	nt
O=C(c1cc(-c2ccc(Cl)c(Cl)c2)on1)N1CCCCC1	92.4*	43.0	1.5	1	8.5
CCOC(=O)C1CCCN(C(=O)c2cc3c(=O)n4cccc(C)c4nc3n2C)C1 (stereo unspecified)	-15.8	-12.9	1	1.1	0.8
O=C(CCc1ccccc1)Nc1c(F)cccc1F	nt	nt	2.3*	nt	nt
Cc1cnc2cc(Cl)c(Cl)cc2n1	nt	nt	1.1	nt	nt
Cn1cnc2cc(NC(=O)c3ccc(Cl)cc3)ccc21	79.1*	66.9*	1.4	0.8	-0.3
Cc1cc(=O)c2n(Cc3ccc(Cl)cc3)nc[n+]2[nH]1	5.3	-14.2	0.9	0.9	48.9*
Clc1ccc(-c2nnc(N3CCCC3)nn2)cc1	54.6*	40.7	nt	0.9	5.5
COC(=O)Cn1c(C(=O)N(C)C)cc2c1C[C@H]1CN(C(=O)c3ccccc3)[C@@](Cc3ccc(OC)cc3)(C(=O)OC)[C@@H]21	nt	nt	1.2	nt	nt
CCOC(=O)N1CCN(C(=O)c2cc(-c3ccc(OCC)cc3)nc3ccccc23)CC1	135.7*	70.8*	0.8	0.8	-7.9
Cc1ccc(C2/C(=C(/O)c3cnn(-c4ccccc4)c3C)C(=O)C(=O)N2CCN2CCOCC2)o1 (stereo unspecified)	21.8	54.5*	1.2	0.8	8.1
CNc1sc(C(=O)c2cccs2)c(N)c1-c1nc2ccccc2s1	32.5	79.3*	1.9	0.8	-1.5
COc1cc(C(=O)Nc2cccc(-c3nc4cc(C)ccc4o3)c2)cc(OC)c1OC	14.0	40.6	1.3	0.9	4.8
COc1ccc(OC)c(N=c2oc3cc(O)ccc3cc2C(N)=O)c1	68.5*	43.4	1	0.9	7.5
COCCN1C(=O)C(O)=C(C(C)=O)C1c1ccc(OC)c(OC)c1 (stereo unspecified)	2.5	9.9	0.9	0.9	23.9*
CCOc1ccc(NC(=O)c2ccccc2O)cc1	-8.3	-5.5	0.9	1	2.7
Cc1ccc2nc(NC(=O)C3CCCN(S(=O)(=O)c4cccnc4)C3)sc2c1 (stereo unspecified)	18.2	-11.7	1.1	1	9.1
COc1ccc(N=Cc2c(O)[nH]c3ccccc23)cc1	nt	nt	1.3	nt	nt
COc1ccc(-c2cn3c(C)c(C(=O)NC(C)C)sc3n2)cc1	24.6	25.3	1.1	1	7.1
SMILES	RORA act	SF-1 act	MT1-MMP txn act	TNAP act DEA	Ec RNAP inh
N#CC1=C(SCC(=O)c2ccccc2)NC2=C(C(=O)CCC2)C1c1ccco1 (stereo unspecified)	173.5*	100.4*	1.1	0.9	2.8
Clc1ccc(SCc2cn3ccsc3n2)cc1	30.3	57.7*	1.9	0.7	nt
O=C(Nc1ccccc1)OCc1ccccn1	60.5*	27.7	1.6	0.9	8.2
COC(=O)c1ccc(C(NC(=O)OCc2ccccc2)/C(C)=C/[C@@H](C)C(=O)NCc2nn(-c3ccccc3)nc2C)cc1 (stereo partly specified)	nt	nt	1.1	nt	nt
O=C(NCCCN1CCOCC1)NC12CC3CC(CC(C3)C1)C2	-27.9	-21.6	1.2	0.9	63.9*
Cc1ccccc1-c1nc2cc(N)ccc2o1	41.3	57.8*	0.9	1	4.8
COc1ccc(CCNC(=O)CSc2nnc(CNc3ccc(Cl)cc3)o2)cc1OC	9.7	4.6	1.1	0.8	5.8
CCn1c(SCC(=O)c2cccs2)nnc1-c1ccco1	6.7	53.6*	1.3	0.9	5.9
CC1CCc2nc(NC(=O)C3CC3)sc2C1 (stereo unspecified)	nt	nt	1.5	nt	nt
Cc1c(-c2nc(N)nc(Nc3ccccc3)n2)oc2ccccc12	88.7*	161.7*	2*	0.9	5.4
COc1ccc(-n2c(C)nc3c(cnn3-c3ccc(C)c(C)c3)c2=O)cc1	64.8*	40.0	1.1	1	-0.4
CC1CCCCN1C(=O)c1cc(-c2ccc(Cl)c(Cl)c2)on1 (stereo unspecified)	62.5*	46.5	1.6	0.9	-0.3
Nc1c(C(=O)c2ccccc2)oc2ccc(Br)cc12	52.6*	140.1*	1.9	0.8	4.0
COC(=O)c1ccc(C(/C=C/[C@@H](C)C(=O)NCCN2CCCC2)NC(=O)OCc2ccccc2)cc1 (stereo partly specified)	nt	nt	1.1	nt	nt
COCC1C2CC[C@H]3C(OCc4ccc(F)cc4C(F)(F)F)OC[C@]4(C)[C@H]3C2=C(CN4C(=O)OC(C)(C)C)[C@H](C)C1COC (stereo partly specified)	nt	nt	1	nt	nt
O=C1c2ccccc2S(=O)(=O)N1Cc1nc2ccccc2s1	-53.7	-43.0	nt	0.9	1.6
O=C(Nc1ccc(Cl)cn1)c1cccc(F)c1	105.0*	95.2*	0.9	0.9	4.4
CCOc1ccc(OCC)c(NC(=O)C2CCCN2S(=O)(=O)c2cccc3cccnc23)c1 (stereo unspecified)	5.5	57.7*	1	0.8	7.7
CC1(C(=O)O)Cc2ccccc2C(=O)O1 (stereo unspecified)	nt	nt	1.3	nt	nt
CCCCCCSc1nsc(NC(C)=O)n1	74.9*	21.3	1.3	0.9	14.4
Cc1ccc(-n2c(C)nc3oc4ccccc4c(=O)c3c2=O)cc1	68.1*	17.8	2.2*	0.9	nt
CN1CCN(c2ncnc3c2sc2nc(N4CCCC4)c4c(c23)CC(C)(C)OC4)CC1	-3.3	0.5	1.3	0.9	3.7
Cc1csc(NC(=O)CSc2nnc(-c3ccoc3C)o2)n1	60.6*	29.6	1.3	0.9	8.5
CC(=O)Nc1nc(-c2cccs2)cs1	16.1	3.4	1.4	0.9	1.2
Cc1cc(NO)nc(-c2ccc(Br)cc2)n1	59.3*	63.9*	1.7	0.9	nt
SMILES	RORA act	SF-1 act	MT1-MMP txn act	TNAP act DEA	Ec RNAP inh
Cc1ccc2oc(-c3cccc(NC(=O)C4CCCO4)c3)nc2c1 (stereo unspecified)	30.9	45.9	1.4	0.9	-0.8
Cc1cccc(N2CCN(C(=O)c3ccc(Cl)c(S(=O)(=O)NCc4ccco4)c3)CC2)c1C	50.7*	53.1*	0.9	1	6.5
CC(C)OC1=C(OC(C)C)C(O)(C#CCN(C(=O)/C=C/c2ccccc2)C(C)(C)C)C1=O (stereo unspecified)	nt	nt	1.1	nt	nt
CCn1c(=O)n(CC(=O)NC2CCCC(C)C2C)c(=O)c2ccccc21 (stereo unspecified)	-23.8	-20.1	1.1	nt	nt
CCN(CC)c1ccc(-n2c(C)c(C(C)=O)c(C(C)=O)c2C)cc1	23.0	-3.0	1.3	1	3.3
Brc1cccc(-c2n[nH]c(-c3ccccc3)n2)c1	83.0*	65.2*	1.6	0.8	5.3
CC1(C)NC(=O)N(CC(O)COC2CCCCC2)C1=O (stereo unspecified)	1.1	-2.2	1.1	0.9	2.7

Compound activity (PubChem BioAssay)
